Assay outcomes deposited in PubChem BioAssay by Broad Institute.
This excerpt belongs to a sample that is enriched for hits.
GASC1 inh: blocks human GASC-1 (KDM4C) demethylase activity; AID 720574; Q9H3R0; 96,000 tested, 0.15% active; inhibition, % at 12.5 µM; GST-KDM4C 2-372, H3K9me3 peptide, LANCE TR-FRET;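 active = mean replicate inhibition above about 25%, with at least 55% of replicates also reaching it, limit read from the data, passing the limit was not always enough; inconclusive = only one of those two conditions met; inactive = neither condition met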
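Test system – GST-tagged GASC-1 (JMJD2C) catalytic fragment, aa 2-372 · Medium – HEPES buffer, pH 7.5, plus ascorbate · Reagent – H3K9me3 peptide with Fe(II)/2OG · Compound – one test concentration per compound · Timing – 30 min reaction, 60 min detection, RT · Technique – TR-FRET with Eu antibody and ULight streptavidin, EDTA stop · Read-out basis – inhibition from TR-FRET ratio decrease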
T cruzi growth-1: T. cruzi proliferation inhibition; inhibition, % at 8.34 µM; AID 624255; T. cruzi beta-gal in NIH3T3, GalScreen luminescence, 90 h; 77,000 tested, 5.9% active;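 active = mean inhibition above about 93%, with at least 55% of replicates each passing it, limit read from the data, passing the limit was not always enough; inconclusive = only one of those two conditions holds; inactive = neither condition holds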
IDH1 R132H inh: inhibitors of human IDH1 R132H; O75874; IDH1 R132H reductase, diaphorase/resazurin fluorescence, 60 min; inhibition, % at 10 µM; 70,000 tested, 0.18% active; AID 624101; in the data active = inhibition above about 34%; inconclusive = no clear call, values can overlap the other calls; inactive = below about 11%;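 also: 0% = DMSO and 100% = no enzyme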
Target sequence (O75874 whole entry R132H): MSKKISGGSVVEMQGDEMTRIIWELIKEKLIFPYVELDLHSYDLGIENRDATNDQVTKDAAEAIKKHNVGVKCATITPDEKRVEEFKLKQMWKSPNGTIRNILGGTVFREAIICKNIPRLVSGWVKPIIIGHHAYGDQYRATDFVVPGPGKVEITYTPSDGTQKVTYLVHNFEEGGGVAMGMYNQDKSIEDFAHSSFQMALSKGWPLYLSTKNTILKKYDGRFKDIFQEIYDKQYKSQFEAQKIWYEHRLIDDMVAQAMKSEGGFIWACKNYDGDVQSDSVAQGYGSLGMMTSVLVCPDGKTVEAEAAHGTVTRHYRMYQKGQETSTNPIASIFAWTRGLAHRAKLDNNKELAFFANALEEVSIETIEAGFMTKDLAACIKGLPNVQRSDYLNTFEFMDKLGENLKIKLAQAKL
T cruzi growth-2: blocks T. cruzi growth in NIH3T3 host cells; inhibition, % at 8.35 µM; 5,600 tested, 72% active; T. cruzi beta-gal in NIH3T3, GalScreen luminescence, 90 h; shares compounds with T cruzi growth-1;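 active = mean replicate inhibition above about 95% and at least 55% of replicates individually reaching it, limit read from the data; inconclusive = only one of the two criteria is met; inactive = neither criterion is met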
T cruzi growth-3: blocks T. cruzi growth in NIH3T3 host cells | shares compounds with T cruzi growth-1 | T. cruzi beta-gal in NIH3T3, GalScreen luminescence, 90 h | inhibition, % at 2.09 µM | 5,600 tested, 21% active | AID 651740;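 active = mean inhibition above about 95%, with at least 55% of replicates also reaching it, limit read from the data; inconclusive = meets just one of the two conditions; inactive = meets neither condition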;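 also: plate controls were neutral control median for no effect and positive control median for full effect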
NIH3T3 tox: NIH/3T3 (mouse) viability loss | shares compounds with T cruzi growth-1 | NIH/3T3 viability, CellTiter-Glo ATP luminescence, 90 h | 5,600 tested, 14% active | AID 651742 | cytotoxicity (signal decrease), % at 8.35 µM;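 active = mean signal decrease across replicates above about 35% based on untreated-well scatter, with enough replicates individually passing, limit read from the data; inconclusive = no rule stated though some were filed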;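 also: 0% = median of neutral control wells and 100% = median of positive control wells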
3T3 cytotox 2: cytotoxicity in mouse NIH/3T3 fibroblasts. AID 651744. 5,600 tested, 56% active. inhibition, % at 24.9 µM. NIH/3T3 viability, CellTiter-Glo ATP luminescence, 90 h. shares compounds with T cruzi growth-1;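 active = mean loss of cell viability signal at or above a set limit, and enough replicates individually reaching it; inconclusive = meets only the mean limit or only the replicate share; inactive = meets neither condition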;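 also: 0% = median of neutral control wells and 100% = median of positive control wells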
An asterisk follows results filed as active; ? = inconclusive; nt = no result given.

SMILES	GASC1 inh	T cruzi growth-1	IDH1 R132H inh	T cruzi growth-2	T cruzi growth-3	NIH3T3 tox	3T3 cytotox 2
CCn1c(SCC(=O)Nc2cc(C)ccc2OC)nnc1-c1ccccc1F	nt	nt	0	nt	nt	nt	nt
COc1ccc(NC(=O)CN=[N+]=[N-])cc1OC	nt	nt	0	nt	nt	nt	nt
C[C@@H]1CCCCO[C@@H](CN(C)C(=O)Nc2ccc(C(F)(F)F)cc2)[C@@H](C)CN([C@H](C)CO)C(=O)c2cc(NC(=O)Nc3ccc4c(c3)OCO4)ccc2O1	-1	nt	2	nt	nt	nt	nt
Cn1cnc(S(=O)(=O)N2CC[C@H]3[C@H](CO)Nc4ccc(-c5ccccc5)cc4[C@H]32)c1	1	101*	nt	103*	62	-14	9
CS(=O)(=O)Nc1ccc2c(c1)[C@H]1C[C@H](CC(=O)NCc3ccncc3)O[C@@H](CO)[C@H]1O2	-1	102*	0	1	12	1	4
COc1ccccc1NC(=O)N1CCCCN2[C@@H](CO)[C@@H](c3ccc(-c4cccc(C)c4)cc3)[C@@H]2C1	-1	69	nt	nt	nt	nt	nt
C=CCC/C=N/NC(=O)CCCCCC(=O)O	nt	nt	0	nt	nt	nt	nt
CCn1c(SCC(=O)Nc2cc(Cl)cc(Cl)c2)nnc1-c1cccs1	nt	nt	0	nt	nt	nt	nt
CN(C)c1ccc2c(c1)[C@@H]1C[C@@H](CC(=O)NCc3ccccc3)O[C@H](CO)[C@@H]1O2	25	38	-3	nt	nt	nt	nt
O=C(C[C@H]1CC[C@H]2[C@@H](COC[C@H](O)CN2Cc2cccc(Cl)c2)O1)Nc1nccs1	0	133*	nt	?	25	23	20
Cc1ccc(-c2ccc3c(c2)O[C@@H](CN(C)C(=O)C2CCCCC2)[C@@H](C)CN([C@H](C)CO)S3(=O)=O)cc1	-2	123*	nt	99*	93	13	106*
O=C(C[C@@H]1CC[C@H]2[C@@H](COC[C@@H](O)CN2S(=O)(=O)c2cccc(F)c2)O1)Nc1ccc(-c2ccccc2)cc1	-1	92	nt	nt	nt	nt	nt
C/C=C/c1ccc([C@H]2[C@H](CO)N3CCCCN(S(=O)(=O)c4ccc(OC)cc4)C[C@@H]23)cc1	-1	100*	nt	108*	90	30	102*
C[C@@H]1CCCCO[C@H](CN(C)Cc2ccc(C(F)(F)F)cc2)[C@@H](C)CN([C@@H](C)CO)C(=O)c2cc(NC(=O)Nc3cccc4ccccc34)ccc2O1	-2	122	1	nt	nt	nt	nt
C[C@@H]1CCCCO[C@@H](CN(C)Cc2ccc(C(=O)O)cc2)[C@H](C)CN([C@H](C)CO)C(=O)c2cc(NC(=O)C3CCCCC3)ccc2O1	0	-5	-3	nt	nt	nt	nt
COc1ccc(S(=O)(=O)Nc2ccc3c(c2)C(=O)N([C@@H](C)CO)C[C@H](C)[C@H](CN(C)S(=O)(=O)c2ccc(C)cc2)OCCCC[C@@H](C)O3)cc1	1	nt	nt	nt	nt	nt	nt
C[C@H]1CCCCO[C@@H](CN(C)Cc2ccncc2)[C@@H](C)CN([C@@H](C)CO)C(=O)c2cc(NC(=O)Cc3ccccc3)ccc2O1	4	99*	4	104*	86	-27	-16
Cc1ccc(N(CC(N)=O)S(=O)(=O)c2ccc(Cl)cc2)cc1C	nt	nt	6	nt	nt	nt	nt
O=C(CSc1nnnn1-c1ccccc1)Nc1ccc(Oc2ccccc2)cc1	nt	nt	0	nt	nt	nt	nt
CC(C)C#Cc1ccc2c(c1)O[C@H](CN(C)Cc1cccnc1)[C@H](C)CN([C@H](C)CO)S2(=O)=O	2	78	nt	nt	nt	nt	nt
CCCC#Cc1ccc2c(c1)O[C@@H](CN(C)C(=O)C1CCC1)[C@H](C)CN([C@@H](C)CO)S2(=O)=O	-2	92	nt	nt	nt	nt	nt
CO[C@H]1CN(C)C(=O)c2ccc(NC(=O)C3CCCC3)cc2OC[C@H](C)N(C(C)=O)C[C@H]1C	47*	nt	0	nt	nt	nt	nt
Cc1ccccc1/C=N/NC(=O)c1cccc(C(=O)NO)c1	nt	nt	0	nt	nt	nt	nt
